Measured values published in ChEMBL document CHEMBL2046423, “NOSH-Aspirin: A Novel Nitric Oxide-Hydrogen Sulfide-Releasing Hybrid: A New Class of Anti-inflammatory Pharmaceuticals” (ACS Med Chem Lett, 2012).
Values belong to the compound of their own block, whether it stands above or below them. Active and inactive are the calls of the source. The calls are words filed in the database; no cut-off is given here.

Columns and labels:
HCT-15 = assay: Cytotoxicity against COX deficient human HCT15 cells after 24 hrs by MTT assay; format: functional, cell-based; conditions: HCT-15, 24 h
Procedure, shortened: (§1)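 Human cancer cell lines were exposed to compound and cell viability was read at 24 h. IC50 values were calculated from the viability data. Mean ± SEM of at least four experiments, each run in triplicate.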

HT-29 [1] = assay: Cytotoxicity against human HT-29 cells expressing COX1 and COX2 after 24 hrs by MTT assay; format: functional, cell-based; conditions: HT-29, 24 h; procedure, shortened: as §1
SW480 = assay: Cytotoxicity against human SW480 cells expressing COX1 after 24 hrs by MTT assay; format: functional, cell-based; conditions: SW480, 24 h; procedure, shortened: as §1
MDA-MB-231 = assay: Cytotoxicity against ER deficient human MDA-MB-231 cells after 24 hrs by MTT assay; format: functional, cell-based; conditions: MDA-MB-231, 24 h; procedure, shortened: as §1
SK-BR-3 = assay: Cytotoxicity against ER deficient human SKBR3 cells after 24 hrs by MTT assay; format: functional, cell-based; conditions: SK-BR-3, 24 h; procedure, shortened: as §1
MCF7 = assay: Cytotoxicity against human MCF7 cells expressing ER after 24 hrs by MTT assay; format: functional, cell-based; conditions: MCF7, 24 h; procedure, shortened: as §1
MIA PaCa-2 = assay: Cytotoxicity against COX deficient human MIAPaCa2 cells after 24 hrs by MTT assay; format: functional, cell-based; conditions: MIA PaCa-2, 24 h; procedure, shortened: as §1
BXPC-3 = assay: Cytotoxicity against human BxPC3 cells expressing COX1 and COX2 after 24 hrs by MTT assay; format: functional, cell-based; conditions: BXPC-3, 24 h; procedure, shortened: as §1
A549 = assay: Cytotoxicity against human A549 cells after 24 hrs by MTT assay; format: functional, cell-based; conditions: A549, 24 h; procedure, shortened: as §1
LNCaP = assay: Cytotoxicity against human LNCAP cells after 24 hrs by MTT assay; format: functional, cell-based; procedure, shortened: as §1
Jurkat = assay: Cytotoxicity against human Jurkat cells expressing COX1 and COX2 after 24 hrs by MTT assay; format: functional, cell-based; procedure, shortened: as §1
HT-29 [2] = assay: Ratio of aspirin IC50 to compound IC50 for human HT-29 cells expressing COX1 and COX2 after 24 hrs by MTT assay; format: functional; procedure, shortened: as §1
Rattus norvegicus [3] = assay: Antiinflammatory activity in rat assessed as reduction of carrageenan-induced paw volume at 0.56 mmol/kg after 1 to 3 hrs; format: functional
Rattus norvegicus [4] = assay: Antiinflammatory activity in rat assessed as reduction of carrageenan-induced paw volume at 0.56 mmol/kg after 6 hrs; format: functional
Rattus norvegicus [5] = assay: Antiinflammatory activity in rat assessed as reduction of carrageenan-induced paw volume at 0.56 mmol/kg after 1 hr; format: functional
Rattus norvegicus [6] = assay: Antiinflammatory activity in rat assessed as increase of carrageenan-induced TNFalpha level in plasma at 0.56 mmol/kg by ELISA; format: functional
Rattus norvegicus [7] = assay: Antiinflammatory activity in rat assessed as reduction of carrageenan-induced PGE2 level in paw exudates at 0.21 mmol/kg by […] (reference value: 82 +/- 2 pg/mg); format: functional
HT-29 [8] = assay: Cytotoxicity against human HT-29 cells expressing COX1 and COX2 assessed as lactate dehydrogenase release after 2 to 24 hrs; format: functional, cell-based
Procedure, shortened: (§2)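 HT-29 colon cancer cells were treated with several concentrations for 2, 4, 6, 8 or 24 h. Cytotoxicity was read as LDH release (%) relative to untreated controls.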

HT-29 [9] = assay: Cytotoxicity against human HT-29 cells expressing COX1 and COX2 assessed as lactate dehydrogenase release at IC50 to 4 times IC50; format: functional, cell-based; conditions: TDE = time-dependent effect; procedure, shortened: as §2
HT-29 [10] = assay: Cytotoxicity against human HT-29 cells expressing COX1 and COX2 assessed as lactate dehydrogenase release at 4 times IC50 after 24 hrs; format: functional; procedure, shortened: as §2
HT-29 [11] = assay: Cytotoxicity against human HT-29 cells expressing COX1 and COX2 assessed as lactate dehydrogenase release at IC50 after 2 to 8 hrs; format: functional; procedure, shortened: as §2
HT-29 [12] = assay: Cytotoxicity against human HT-29 cells expressing COX1 and COX2 assessed as lactate dehydrogenase release at 4 times IC50 after 2 to 8 hrs; format: functional; procedure, shortened: as §2
Rattus norvegicus [13] = assay: In vivo drug metabolism in carrageenan treated rat assessed as increase of H2S release in plasma by […]; format: ADME, organism-based
Procedure, shortened: (§3)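 Blood was collected at the end of the carrageenan paw edema study from rats given vehicle, the reference or the test compound (0.21 or 0.52 mmol/kg). Plasma NOx and H2S were quantified. Mean ± SEM, four rats per group.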

Rattus norvegicus [14] = assay: Antiinflammatory activity in rat assessed as reduction of carrageenan-induced paw volume at 0.21 mmol/kg after 3 hrs; format: functional
Rattus norvegicus [15] = assay: Antiinflammatory activity in rat assessed as reduction of carrageenan-induced paw volume at 0.21 mmol/kg after 6 hrs; format: functional
Rattus norvegicus [16] = assay: Antiinflammatory activity in rat assessed as reduction of carrageenan-induced paw volume at 0.21 mmol/kg after 1 hr; format: functional
Rattus norvegicus [17] = organism: Rattus norvegicus; assay: Antiinflammatory activity in rat assessed as reduction of carrageenan-induced paw volume measured after 6 hrs; format: functional, organism-based
Rattus norvegicus [18] = assay: In vivo drug metabolism in carrageenan treated rat assessed as increase of nitric oxide release in plasma by Griess reaction; format: ADME, organism-based; procedure, shortened: as §3
Rattus norvegicus [19] = assay: Antiinflammatory activity in rat assessed as reduction of carrageenan-induced TNFalpha level in plasma at 0.52 mmol/kg by ELISA; format: functional
Rattus norvegicus [20] = assay: Antiinflammatory activity in rat assessed as reduction of carrageenan-induced TNFalpha level in plasma at 0.21 mmol/kg by ELISA; format: functional
Rattus norvegicus [21] = assay: Antiinflammatory activity in rat assessed as reduction of carrageenan-induced paw volume at 0.52 mmol/kg after 1 to 2 hrs; format: functional
Rattus norvegicus [22] = assay: Antiinflammatory activity in rat assessed as reduction of carrageenan-induced paw volume at 0.52 mmol/kg after 2 to 6 hrs; format: functional
Rattus norvegicus [23] = assay: Antiinflammatory activity in rat assessed as reduction of carrageenan-induced PGE2 level in paw exudates at 0.52 mmol/kg by […] (reference value: 82 +/- 2 pg/mg); format: functional
Rattus norvegicus [24] = assay: Antiinflammatory activity in rat assessed as reduction of carrageenan-induced COX1 expression in paw exudates at 0.21 to 0.52 mmol/kg by Western blot analysis; format: functional, organism-based
Rattus norvegicus [25] = organism: Rattus norvegicus; assay: Antiinflammatory activity in rat assessed as reduction of carrageenan-induced COX2 expression in paw exudates by Western blot analysis; format: functional, organism-based

Compound: NC(=S)c1ccc(OC(=O)c2ccccc2OC(=O)CCCO[N+](=O)[O-])cc1
IC50 (HCT-15): 5.9 µM
IC50 (HT-29 [1]): 7.5 µM
IC50 (SW480): 5.3 µM
IC50 (MDA-MB-231): 6 µM
IC50 (SK-BR-3): 6.5 µM
IC50 (MCF7): 5.7 µM
IC50 (MIA PaCa-2): 4.8 µM
IC50 (BXPC-3): 5.5 µM
IC50 (A549): 6.5 µM
IC50 (LNCaP): 4.3 µM
IC50 (Jurkat): 7 µM
Ratio IC50 (HT-29 [2]): >600

Compound: CC(=O)Oc1ccccc1C(=O)O [ASPIRIN]
IC50 (HCT-15): > 5000 µM
IC50 (SW480): > 5000 µM
IC50 (MDA-MB-231): > 5000 µM
IC50 (SK-BR-3): > 5000 µM
IC50 (MCF7): > 5000 µM
IC50 (MIA PaCa-2): > 5000 µM
IC50 (BXPC-3): > 5000 µM
IC50 (A549): > 5000 µM
IC50 (LNCaP): > 5000 µM
IC50 (Jurkat): > 5000 µM
Activity (Rattus norvegicus [3]): 0.35 mL
Activity (Rattus norvegicus [4]): 0.35 mL
Activity (Rattus norvegicus [5]): 0.4 mL
Activity (Rattus norvegicus [6]): 200 pg/mL
Activity (Rattus norvegicus [7]): 12 pg/mg

Compound: O=C(CCCC[C@@H]1CCSS1)Oc1ccccc1C(=O)OCCCCO[N+](=O)[O-]
IC50 (HCT-15): 0.52 µM
IC50 (HT-29 [1]): 0.3 µM
IC50 (SW480): 0.6 µM
IC50 (MDA-MB-231): 0.8 µM
IC50 (SK-BR-3): 0.55 µM
IC50 (MCF7): 0.28 µM
IC50 (MIA PaCa-2): 0.8 µM
IC50 (BXPC-3): 0.7 µM
IC50 (A549): 0.3 µM
IC50 (LNCaP): 0.5 µM
IC50 (Jurkat): 0.24 µM
Ratio IC50 (HT-29 [2]): >16000

Compound: O=C(CCC(=O)Oc1ccccc1C(=O)Oc1ccc(-c2cc(=S)ss2)cc1)OCCCCO[N+](=O)[O-]
IC50 (HCT-15): 0.09 µM
IC50 (HT-29 [1]): 0.08 µM
IC50 (SW480): 0.097 µM
IC50 (MDA-MB-231): 0.085 µM
IC50 (SK-BR-3): 0.088 µM
IC50 (MCF7): 0.07 µM
IC50 (MIA PaCa-2): 0.102 µM
IC50 (BXPC-3): 0.1 µM
IC50 (A549): 0.12 µM
IC50 (LNCaP): 0.1 µM
IC50 (Jurkat): 0.09 µM
Ratio IC50 (HT-29 [2]): >60000

Drug metabolism (Rattus norvegicus [13]): Dose-dependent effect
Drug metabolism (Rattus norvegicus [18]): Dose-dependent effect
Compound: O=C(CCCO[N+](=O)[O-])Oc1ccccc1C(=O)Oc1ccc(-c2cc(=S)ss2)cc1
IC50 (HCT-15): 0.05 µM
IC50 (HT-29 [1]): 0.048 µM
IC50 (SW480): 0.06 µM
IC50 (MDA-MB-231): 0.1 µM
IC50 (SK-BR-3): 0.075 µM
IC50 (MCF7): 0.28 µM
IC50 (MIA PaCa-2): 0.047 µM
IC50 (BXPC-3): 0.057 µM
IC50 (A549): 0.05 µM
IC50 (LNCaP): 0.088 µM
IC50 (Jurkat): 0.1 µM
Ratio IC50 (HT-29 [2]): 100000
Activity (HT-29 [8]): Dose-dependent effect
Activity (HT-29 [9]): tde
Activity (HT-29 [10]): <10%
Activity (HT-29 [11]): 0.5%
Activity (HT-29 [12]): 1%
Activity (Rattus norvegicus [14]): 0.6 mL
Activity (Rattus norvegicus [15]): 0.4 mL
Activity (Rattus norvegicus [16]): 0.5 mL
Activity (Rattus norvegicus [17]): Dose-dependent effect
Activity (Rattus norvegicus [19]): 40 pg/mL
Activity (Rattus norvegicus [20]): 55 pg/mL
Activity (Rattus norvegicus [21]): 0.45 mL
Activity (Rattus norvegicus [22]): 0.35 mL
Activity (Rattus norvegicus [7]): 42 pg/mg
Activity (Rattus norvegicus [23]): 21 pg/mg
inhibition (Rattus norvegicus [24]): Active
inhibition (Rattus norvegicus [25]): Dose-dependent effect
